Compound activity (PubChem BioAssay)
NR2E3 ag-1: human photoreceptor-specific nuclear receptor agonism. CHO-S Gal4-NCOR/VP16-NR2E3 two-hybrid, luciferase. inhibition of corepressor binding, % at 3.98 µM. 360,000 compounds, 0.35% hits;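 active = inhibition above the mean of all tested compounds plus 3 SD, cut at about 70% in these data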;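 also: 0% = DMSO with NR2E3 transfected cells and 100% = cells lacking NR2E3 construct; higher means lower luciferase signal from less NR2E3 corepressor binding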
GalR3 antagonist: blocks the human galanin receptor 3; HEK293 GalR3-CNG cAMP membrane potential fluorescence; galR3 body fused to GalR1 C-terminus; 360,000 compounds, 0.44% hits; inhibition, % at 3 µM;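 active = inhibition above the screen-wide average plus 3 SD, cut at about 13% in these data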;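 also: forskolin and galanin both at EC90 stimulate the cells; cAMP rise reported by CNG channel membrane potential dye signal; 0% = forskolin plus galanin with DMSO and 100% = forskolin alone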
CHT allo act: allosterically activates the human high affinity choline transporter; Q9GZV3; CHT-expressing cells, membrane potential dye, choline EC20; stronger effect = higher value; LV-AA mutant CHT in HEK293 cells; B-score at 10 µM; 310,000 compounds, 0.49% hits;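 active = initial fluorescence not abnormally high and integrated response B-score, plate-corrected, over 3 SD above library mean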
CHT block: human CHT choline transport inhibition | Q9GZV3 | 310,000 compounds, 0.86% hits | B-score at 10 µM | CHT-expressing cells, membrane potential dye, choline response; stronger effect = lower value;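 active = B-score over 3 SD under the library average, and starting fluorescence ratio not unusually high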;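 also: choline stimulus applied at its EC90 after an EC20 pre-addition; B-score computed on integrated fluorescence ratio after choline addition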
NR2E3 ag-2: activates human photoreceptor nuclear receptor NR2E3; GST-NR2E3/biotin-RetCOR TR-FRET, 1536-well; inhibition of corepressor binding, % at 4.78 µM; 320,000 compounds, 0.12% hits;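 active = percent inhibition above the cutoff of mean plus 3 SD of all tested compounds, set per screening campaign, cut at about 20% in these data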;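 also: 0% = DMSO wells and 100% = biotin wells as full block of FRET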
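system = GST-tagged NR2E3 plus biotinylated RetCOR corepressor | input = 1.35 nM GST-NR2E3 | also added = 7 nM biotin-RetCOR | schedule = 5 h incubation at 4 °C | measured by = TR-FRET with europium anti-GST and streptavidin-D2, 340 nm excitation | read-out = percent loss of FRET ratio relative to control wells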
NR2F2 inh: NR2F2 (human) inhibition, primary screen. HEK293T NGFI-A luciferase reporter, luminescence. P24468. inhibition, % at 8.6 µM. 370,000 compounds, 0.7% hits. AID 686940;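 active = inhibition above a per-plate cutoff, mean inhibition of test wells between control levels plus 3 SD, cut at about 38% in these data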;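 also: cells cotransfected with COUP-TFII expression vector driving the NGFI-A reporter; 0% = median of COUP-TF2 test wells and 100% = reporter-only cells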
Target sequence (P24468 whole entry, looked up): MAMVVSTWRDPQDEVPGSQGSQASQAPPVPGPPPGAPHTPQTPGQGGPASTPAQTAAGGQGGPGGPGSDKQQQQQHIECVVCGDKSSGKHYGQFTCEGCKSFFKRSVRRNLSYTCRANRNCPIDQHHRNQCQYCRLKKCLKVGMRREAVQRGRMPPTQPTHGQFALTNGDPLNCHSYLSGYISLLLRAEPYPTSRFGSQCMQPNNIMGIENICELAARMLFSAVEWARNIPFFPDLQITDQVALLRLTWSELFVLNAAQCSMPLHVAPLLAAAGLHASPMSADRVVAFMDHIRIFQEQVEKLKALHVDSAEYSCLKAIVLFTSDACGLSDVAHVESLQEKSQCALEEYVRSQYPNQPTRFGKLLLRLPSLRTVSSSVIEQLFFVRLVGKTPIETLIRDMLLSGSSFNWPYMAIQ
CHT act confirm: confirmation of human choline transporter (CHT) activators | shares compounds with CHT allo act | activation, % at 10 µM | AID 504833 | 2,500 compounds, 91% hits | CHT-expressing cells, membrane potential dye fluorescence (FDSS); % of choline EC20–EC90 response window; HEK293 expressing CHT LV-AA mutant; choline added at its EC20;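 active = primary screen active, with duplicate mean activation above negative control mean plus 3 SD, cut at about 11% in these data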
HEK293 MP dye: activity in parental HEK293 cells lacking CHT. shares compounds with CHT allo act. membrane potential dye fluorescence (FDSS); measured after EC20 choline addition. 2,500 compounds, 62% hits. ratio readout change at 10 µM, hits read low;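 active = duplicate-averaged ratio beyond 3 SD from buffer wells, up or down, though filed actives are nearly all decreases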
Starred values were filed as active, the others as inactive. Hits are enriched below; roughly 2.3% of the tested compounds scored in any of these assays.

`C=CCN1C(=O)[C@H](CC(=O)NCC23CC4CC(CC(C4)C2)C3)[C@@]2(C(=O)OC)CCCCC=C12` gave NR2F2 inh 15.
`CCOC(=O)c1cnc2ccc(OCC)cc2c1N1CCN(C)CC1` gave NR2E3 ag-1 -30, GalR3 antagonist 4, CHT allo act 8.4*, CHT block inactive, NR2E3 ag-2 6, NR2F2 inh 5, CHT act confirm 41* and HEK293 MP dye -40*.
O=C(C1CCN(c2ncnc3c2sc2cccc(F)c23)CC1)N1CCN(Cc2ccc(F)cc2)CC1 was read as NR2F2 inh 10.
For Cc1cc(C)nc(SCc2cn3c(C)cccc3n2)n1 the results were NR2E3 ag-1 16, GalR3 antagonist -2, CHT allo act 6.8*, CHT block inactive, NR2E3 ag-2 2, NR2F2 inh -30, CHT act confirm 44* and HEK293 MP dye -53*.
`CCOc1cc(-c2sc(Nc3cc(C)ccc3OC)n[n+]2-c2ccccc2)ccc1OC` gave NR2E3 ag-1 21, GalR3 antagonist -3, CHT allo act inactive, CHT block inactive, NR2E3 ag-2 -1, NR2F2 inh 23, CHT act confirm 44* and HEK293 MP dye inactive.
`Nc1nc(Nc2ccccc2)nc2ccccc12` gave NR2E3 ag-1 -110, GalR3 antagonist -6, CHT allo act inactive, CHT block inactive, NR2E3 ag-2 4, NR2F2 inh -46, CHT act confirm 37* and HEK293 MP dye -66*.
For COc1ccc(C2=NCCn3cccc32)c(OC)c1 the results were NR2E3 ag-1 -22, GalR3 antagonist -11, CHT allo act inactive, CHT block inactive, NR2E3 ag-2 2, NR2F2 inh -9, CHT act confirm 43* and HEK293 MP dye -49*.
Screening CC(C)CCOC(=O)/C(=C/c1ccco1)NC(=O)/C=C/c1ccccc1 returned NR2E3 ag-1 -22, GalR3 antagonist -7, CHT allo act 8.4*, CHT block inactive, NR2E3 ag-2 1, NR2F2 inh 13, CHT act confirm 16* and HEK293 MP dye inactive.
`O=C(OCC#CCSc1nnc(-c2ccc(F)cc2)o1)c1ccc(F)cc1` gave NR2F2 inh -4.
`CCCCCc1c2c(cc(O)c1C(=O)O)OC(=O)c1cc(C(=O)CCCC)c(OC)cc1O2` gave NR2E3 ag-1 -9, GalR3 antagonist 1 and NR2F2 inh 13.
CC(=O)c1cc(-c2cccc(Cl)c2O)c(=O)n2c1CCC2 was read as NR2F2 inh 8.
CC(C)(C)CCN1C[C@@H]2C(CNC(=O)c3cc(Cl)cc(Cl)c3)[C@@H]2C1 (stereo not given in full) was read as NR2F2 inh 0.
Screening CCn1cc(C2=NCCO2)c2ccccc21 returned NR2E3 ag-1 -48, CHT allo act 9.4*, CHT block inactive, NR2E3 ag-2 4, NR2F2 inh 11, CHT act confirm 43* and HEK293 MP dye -44*.
`O=C(c1ccc(Cl)cc1)c1cc([N+](=O)[O-])ccc1N1CCOCC1` gave NR2E3 ag-1 -8, GalR3 antagonist 6, CHT allo act inactive, CHT block inactive, NR2E3 ag-2 -3, NR2F2 inh -28, CHT act confirm 50* and HEK293 MP dye inactive.
COc1ccccc1-n1cnc2cc(NCc3cccs3)ccc21 was read as NR2E3 ag-1 -38, GalR3 antagonist -2, CHT allo act 7*, CHT block inactive, NR2E3 ag-2 1, NR2F2 inh -73, CHT act confirm 59* and HEK293 MP dye inactive.
For O=C(Cc1ccccc1)NC1CCCc2c1cnn2-c1ccc(F)cc1F (stereo not given) the results were NR2F2 inh 18.
`COC(=O)[C@]1(CNC(C)=O)CC(=O)N(C)[C@@H]1c1ccccc1` gave NR2F2 inh 0.
`CCOc1cc(-c2sc(Nc3ccc(CC)cc3)n[n+]2-c2ccccc2)ccc1OC` gave NR2E3 ag-1 -16, GalR3 antagonist 1, CHT allo act inactive, CHT block inactive, NR2E3 ag-2 -4, NR2F2 inh 5, CHT act confirm 42* and HEK293 MP dye inactive.
COc1ccc(NC(=O)C(Cl)=C(Cl)Cl)cn1 was read as NR2E3 ag-1 -28, GalR3 antagonist -1 and NR2F2 inh 12.
`CC(C)c1ccc(NC2CCCN(C(=O)c3cc(C(C)C)[nH]n3)C2)cc1` (stereo not given) gave NR2E3 ag-1 -24, GalR3 antagonist 4 and NR2F2 inh -10.
Screening CN(C)c1ccc(Nc2nc(N)c3ccccc3n2)cc1 returned NR2E3 ag-1 -174, GalR3 antagonist -12, CHT allo act 7.4*, CHT block inactive, NR2E3 ag-2 -13, NR2F2 inh -9, CHT act confirm 49* and HEK293 MP dye -75*.
`COc1ccc(-c2cc(NC(=O)Cc3c[nH]c4ccccc34)ccc2Nc2cccnc2)c(OC)c1` gave GalR3 antagonist -7 and NR2F2 inh -13.
For CN(C)CCC1CCN(c2cc(C#N)c(C#N)cc2[N+](=O)[O-])CC1 the results were NR2E3 ag-1 -2, GalR3 antagonist -2, CHT allo act 7.2*, CHT block inactive, NR2E3 ag-2 -4, NR2F2 inh -6, CHT act confirm 58* and HEK293 MP dye -64*.
Screening O=C(Nc1ccc2ccccc2c1)C(c1ccccc1)C1CCCC1 (stereo not given) returned NR2E3 ag-1 -6, GalR3 antagonist -4, CHT allo act inactive, CHT block inactive, NR2E3 ag-2 -3, NR2F2 inh -15, CHT act confirm 24* and HEK293 MP dye inactive.
